Assay: Toxicity liver stage against HepG2, at 10uM
Format: cell-based
Parameters: test concentration 10 uM, cell line HepG2-A16-CD81EGFP
Settings: human, HepG2-A16-CD81EGFP cells; read-out: INHIBITION
Method in brief: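 Uninfected HepG2-A16-CD81EGFP cells, 3 × 10^3 per well, 1536-well, plated on prespotted compound at 10 μM final, parasite-free screening media added to match infected plates; puromycin 10 μM positive, DMSO 0.5% negative; run in parallel with 48 h PbLuc assay at 37 °C, 5% CO2; viability by CellTiter-Glo luminescence, normalized to controls.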

Structure (SMILES)	cytotoxicity at 10 µM [%]
CCCc1cc(N2CCC(NC3CCOCC3)CC2)nc(C)n1	5.27
CC(C)(C)SCC(=O)NC(C)(C(N)=O)c1cccc(Cl)c1 (configuration not stated)	1.61
Cc1nc(NCCc2ccccc2)cc(C(=O)N2CCOCC2)n1	-3.01
CN(C)C(=O)N1C[C@H]2CC[C@@H](C1)N(Cc1nnc(-c3ccccc3)o1)C2	4.6
Cc1ccsc1C(=O)N1Cc2ccccc2C2(CCN(C)CC2)C1	2.6
Cc1oc(-c2ccsc2)nc1CC(=O)NCCCS(C)(=O)=O	-11.2
CSC(C)C(=O)N1CCCN(Cc2nccn2C)CC1 (configuration not stated)	-11.6
CCc1n[nH]c(C2CN(CC(=O)N(C)Cc3ccco3)CCO2)n1 (configuration not stated)	1.07
Cc1nc(C2(NCc3cc(C#N)ccc3F)CCCCC2)no1	9.68
CCn1nc(CC(C)C)cc1C(=O)N1CCC2(CC1)[C@H](O)C[C@@H]2O	-7.2
CCc1cnc(N2CC[C@@H]3CN(C(C)=O)CCO[C@@H]3C2)nc1	9.1
Cc1nc(CN(C)Cc2cn[nH]c2-c2ccc(F)cc2)c[nH]1	-17.8
COc1ccc(OC)c(CN(Cc2ccco2)Cc2[nH]cnc2C)c1	-2.51
COc1cc(C2CC(=O)Nc3c2c(=O)[nH]n3C2CCCC2)ccc1O (configuration not stated)	-1.37
OC1CCCN(Cc2cn(CC3CCN(C4CCSCC4)CC3)nn2)C1 (configuration not stated)	-61
Cc1cc(Br)cnc1N(C)CC1CCOC1 (configuration not stated)	4.99
Cc1ccc(S(=O)(=O)NC[C@H]2OC[C@@H](NCc3ccccn3)[C@@H]2O)cc1	-52.5
CN(CCCNC(=O)c1ccc(C#N)cc1)CC(F)(F)F	5.12
Cn1ncc2c(=O)[nH]c(CN3CCCc4cc(F)cc(F)c43)nc21	-1.76
Cc1nn(C)c(N2CCOCC2)c1CNC1CCN(C2CC2)CC1	-3.96
CC(C)c1noc(C2CC(=O)N(CCN(C)C)C2)n1 (configuration not stated)	-8.25
CC(C)Nc1cc(N2CCCC3(CN(C)C(=O)O3)C2)ncn1 (configuration not stated)	-53
O=C(CCCOc1ccccc1F)NCCCC(=O)Nc1cn[nH]c1	-11.1

Structure (SMILES)	cytotoxicity at 10 µM [%]
CC(C)N1[C@H](Cn2cncn2)C[C@@H]2CN(Cc3nccn3C)CC[C@@H]21	-106
CNC(=O)[C@H]1C[C@@H]2CN(C(=O)c3ccc(C)nc3)C[C@@H]2N1C(C)C	-116
O=C(CCN1CCCCO1)N1CCC(CO)(Cc2ccccc2)CC1	7.26
O=C(c1cc(C2CC2)[nH]n1)N1CCN(c2nccs2)CC1	1.39
Cn1cc(CN2CCCN(C(=O)c3ccc4ccccc4n3)CC2)cn1	-1.9
Cc1noc(C)c1CN(C)C(=O)NC1CCC(O)CC1 (configuration not stated)	-9.21
CC(NC(=O)c1cc(-c2cccc(Cl)c2)no1)C(=O)N1CCCC1 (configuration not stated)	3.59
COc1ccc(CN(CCC#N)CCN2CCOCC2)c(OC)c1	-1.39
Cc1cc(C)n(C2CN(CCc3ccncc3)C2)n1	-1.12
Fc1ccccc1CN1CCC(c2noc(-c3ccccn3)n2)CC1	-1.39
CCOn1c(SC(C)C)nc2ccccc2c1=O	-5.36
CC(Cn1cccn1)NC(=O)NCCN1CCc2ccccc2C1 (configuration not stated)	-4.45
Cc1nc(-c2cccc(C(=O)O)c2)c[nH]1	-3.24
CC(C)Nc1ncnc2c1CCN(C(=O)c1ccc[nH]1)CC2	-77.6
O=C(c1scc2c1OCCO2)N1CCC(Cc2cccc(CO)c2)C1 (configuration not stated)	6.01
Cc1nc(C)n(C2CCCN(C(=O)Cc3cccnc3)C2)n1 (configuration not stated)	-2.15
O=c1nc(SCc2cccnc2)c2c(n1CCO)CCCC2	8.97
Cc1cc(-c2cnn(CCNC(=O)CCn3cccn3)c2C2CC2)on1	-4.66
CN(Cc1ccc2nonc2c1)C(=O)c1ccc(C2CCCO2)s1 (configuration not stated)	12.1
CCC(C)N1CCc2c(C(=O)N(C)Cc3ccccn3)nn(C)c2C1 (configuration not stated)	-2.78
Cc1ccc2cnn(CCC(=O)Nc3nc(C)c(C)s3)c2c1	2.57
Cc1noc(C)c1CCC(=O)NCC1(O)CCN(c2ccccn2)C1 (configuration not stated)	2.12
Cc1nnc(NC(=O)NCCN(C(=O)OC(C)(C)C)C2CC2)s1	5.53

Structure (SMILES)	cytotoxicity at 10 µM [%]
O=C(NC[C@H]1C[C@@H]2CN(C(=O)c3ccno3)C[C@@H]2O1)C1CCC1	-5.21
CCC(CO)N(Cc1ccsc1)Cc1ccccc1C(=O)O (configuration not stated)	-14.4
Cn1ccc(C(=O)NC2CCC23CCN(C(=O)c2cnccn2)CC3)c1 (configuration not stated)	-71.4
Cc1nc(C)n(CC2CCCN(CCCc3ccccc3)C2)n1 (configuration not stated)	-6.02
COC[C@]1(O)CCN(Cc2cnc(N3CCOCC3)nc2)CC1(C)C	1.4
Cc1noc(C)c1CN1Cc2ccnn2CC(C(=O)NCC2CC2)C1 (configuration not stated)	-69.2
CC(C)(C)c1ncc(C(=O)NCCS(N)(=O)=O)s1	-9.58
O=c1c2cccc(F)c2ncn1CCN1CCNCC1	-0.812
CCc1ccccc1C(=O)NS(=O)(=O)CCCC#N	-5.83
COCC1CN(Cc2ccc(C)o2)Cc2nnn(C)c21 (configuration not stated)	-4.53
Nc1cc2c(nn1)CCN(C(=O)CC1CCCCC1)C2	-2.78
CCc1csc(C2CCCN(C(=O)c3ccc4c(c3)OCO4)C2)n1 (configuration not stated)	1.71
CCOCCN1CCC=C(C2c3nc[nH]c3CCN2C(C)=O)C1 (configuration not stated)	-3.67
CCNC(=O)NC1CCC(Oc2ccccc2C#N)CC1 (configuration not stated)	-9.08
O=C(CCCOc1cccc(F)c1)N1CCCC(n2cncn2)C1 (configuration not stated)	-13.2
NC(=O)CS(=O)(=O)Cc1csc(-c2ccccc2)n1	-9.59
Cn1cc(N2CCC(NC(=O)c3ccccc3F)C2=O)cn1 (configuration not stated)	-1.26
O=C1CCOCCN1Cc1ccc(Cl)c(Cl)c1	3.3
Cc1cc(N(C)Cc2cc(C(C)(C)C)n[nH]2)nc(-c2cccnc2)n1	19.9
O=C(NC1CC1)N1CCC2(CC1)CC(N1CCOCC1)c1ccccc12 (configuration not stated)	-109
CCc1cc(OC)c(OC)cc1C(=O)Nc1cccnc1	4.94
CC(C)NC(=O)[C@@]12CCO[C@@H]1CCN(Cc1ccc3c(c1)OCO3)C2	-1.34
CCNC(=O)N1CCC2(CC1)CCn1c(C3CC3)cnc12	1.89

Structure (SMILES)	cytotoxicity at 10 µM [%]
Cc1noc(C)c1C(=O)N1C[C@@H]2CN(Cc3cccnc3)CCO[C@@H]2C1	5.75
O=C(O)c1coc(COc2cccc3cnccc23)n1	-110
Cc1cccc(CNC(Cn2cncn2)c2ccccc2)c1C (configuration not stated)	-5.23
CCn1ncc2c1C(COC)CN(S(=O)(=O)N(C)C)C2 (configuration not stated)	12.5
O=C(O)c1cc(C2=CCCCC2)cc(S(=O)(=O)NCc2ccccn2)c1	-46.6
CSc1ccccc1CN1C[C@H]2CC[C@@H](C1)N(CC1CC1)C2=O	-4.81
COC(=O)c1ccc(C2CC(=O)Nc3c2cnn3C)cc1 (configuration not stated)	-2.56
CC(C)SCC(=O)N1CCc2c(nc(N(C)C)nc2N(C)C)C1	21.1
C[S+]([O-])c1nncn1CC(=O)c1ccc2c(c1)CCO2 (configuration not stated)	-2.85
CCC(=O)NCc1cc(Br)ccc1OC(F)F	17.2
CSc1ccc(C(O)CNS(=O)(=O)C2CC2)cc1 (configuration not stated)	-0.608
O=c1cc(N2CCNCC2)cnn1Cc1noc(C2CCCC2)n1	-53.5
CC(=O)N1CCc2[nH]nc(C(=O)N3CC=CC3)c2C1	-108
Cc1nccn1-c1ccc(C(C)NCc2cc[nH]n2)cc1 (configuration not stated)	5.33
Cc1nn(Cn2ccc(C(=O)N3CCCCCC3)n2)c(C)c1Cl	0.781
O=C(Nc1ccccn1)C1(n2cnnn2)CCCCC1	-7.03
CN(C)C(=O)c1ccc2c(c1)nc(N1CC[C@H](O)C1)n2C	-18.8
CCC(C)(CC(=O)OC)NC(=O)c1ccc(C(C)=O)cc1 (configuration not stated)	-4.89
CCc1cc(C(=O)N2CCC(Nc3ccc(C)nn3)CC2)sc1C	-1.03
O=c1c2ccccc2ncn1Cc1cc(C2CC2)[nH]n1	3.8
Clc1cccc2c3c([nH]c12)CCN(Cc1cc2n(n1)CCCNC2)C3	-17.1
O=C(O)c1ccccc1C1CCN(C2CCN(c3ccccc3)CC2)C1 (configuration not stated)	-14.5
O=C1CCC2(CCCN(C(=O)Cc3ccccn3)C2)N1 (configuration not stated)	4

Structure (SMILES)	cytotoxicity at 10 µM [%]
OC1(CNc2ccc(F)cc2)CCNCC1	2.4
CCc1ccc(C(=O)N2CCC(c3nncn3CC)CC2)cc1	-2.95
c1ccc(CN2CCN(Cc3cscn3)CC2)cc1	-2.69
CC(C)n1c(C2CCCN(CC(N)=O)C2)nc2ccccc21 (configuration not stated)	-7.68
c1ccc(C[C@H]2CN(Cc3nccs3)CC[C@H]2OCC2CC2)cc1	5.27
Cc1nc(CNCc2c(C(C)C)nn(C)c2N2CCOCC2)cs1	-2.51
CCN(Cc1cnn(C)c1)C[C@H]1CC[C@@H](Cc2ccc(C#N)cc2)O1	5.78
CC(C)c1nnc2ccc(N3CCCC(C(=O)Nc4nccs4)C3)nn12 (configuration not stated)	3.86
CN(C)CCN1CCN(Cc2cccs2)Cc2cccnc21	-3.24
O=C(Nc1ccccc1C(=O)NCCCN1CCOCC1)c1ccco1	8.17
Cc1noc(C)c1-c1n[nH]c2c1CN(S(=O)(=O)c1ccsc1)CC2	5.6
Cc1ncc(C(=O)NCCOc2ccccc2F)c(C)n1	24.8
CCC(=O)NC(C)c1ccccc1C (configuration not stated)	0.245
Cc1ccc(C(=O)N2CCC(O)(CN3CCc4ccccc4C3)C2)s1 (configuration not stated)	-1.61
COc1ncccc1CNC(=O)NC1CCCOc2ccccc21 (configuration not stated)	-6.14
O=C(C1CCCCC1)N1CC2(CCNCC2)C1	-8.58
CCOC(=O)CN1CCC(NC(=O)OC(C)(C)C)CC1	0.449
CC(Oc1cc(Cl)cc(Cl)c1)C(=O)NCCOCC(N)=O (configuration not stated)	-5.82
CC(C)c1noc(CN(C)C(c2ccc(F)cc2)c2cccnc2)n1 (configuration not stated)	5.66
CN1CCCN(C(=O)c2csc3nc(-c4ccc(Cl)cc4)cn23)CC1	2.14
